Experimental data: ChEMBL document CHEMBL1153949, “Design, synthesis, and structure-activity relationship of substrate competitive, selective, and in vivo active triazole and thiadiazole inhibitors of the c-Jun N-terminal kinase” (J Med Chem, 2009)
Activity calls are given as the source filed them. No cut-off for these calls is given here.

How the values were obtained:
[1] = Displacement of biotin-labeled pep-JIP11 from JNK by DELFIA assay
[2] = Displacement of biotin-labeled pep-JIP11 from JNK at 100 uM by DELFIA assay
How it was run: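 GST-JNK added at 10 nM final with Eu-anti-GST antibody (1.9 nM) and compound in DMSO. Incubated 1 hr at 0 °C, washed 5 times, enhancement solution added, and Eu fluorescence read after 10 min (ex 340, em 615 nm). Controls: unlabeled peptide and no-compound blanks.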

[3] = Inhibition of JNK at 100 uM by time-resolved FRET assay
How it was run: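 LanthaScreen TR-FRET kinase assay. JNK 35 ng/mL with ATF2 substrate 400 nM and ATP 200 μM in 50 mM HEPES pH 7.5, 10 mM MgCl2, 1 mM EGTA, 0.01% Brij-35, with compound. Reaction ran 1 hr at room temperature. Terbium-labeled antibody plus EDTA added, incubated another hour, and read as the 520/495 nm emission ratio.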

[4] = target: Mitogen-activated protein kinase 14 (Homo sapiens, UniProt Q16539); test: Inhibition of p38alpha
[5] = target: RAC-alpha serine/threonine-protein kinase (Homo sapiens) (UniProt P31749); test: Inhibition of AKT1 at 100 uM
Furin = Furin (Homo sapiens, UniProt P09958); test: Inhibition of furin
[6] = Inhibition of lethal factor
[7] = Selectivity for JNK over p38 alpha
[8] = Inhibition of TNF-alpha-stimulated JNK phosphorylation expressed in HeLa cells by time-resolved FRET assay; type: cell-based
How it was run: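 HeLa cells stably expressing GFP-c-Jun(1–79), seeded at 10000/well in phenol red-free Opti-MEM with 1% charcoal/dextran-treated FBS, incubated overnight. Compound pretreatment 60 min, then TNF-α 2 ng/ml for 30 min. Cells lysed in buffer containing 2 nM Tb-anti-phospho-c-Jun (Ser73) antibody and equilibrated 1 hr at room temperature. TR-FRET read at 520/490 nm; EC50 taken from the concentration series.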

Mus musculus = test: Enhancement of insulin insensitivity in BKS.Cg-+Lepr'db/-+Lepr'db/OlaHsd db/db mouse model assessed as reduction in blood glucose levels at 25 mg/kg, ip administered 30 mins before insulin injection; type: functional, organism-based; design: dose 25 mg/kg
How it was run: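 Male db/db mice, 11 weeks old, randomized by blood glucose and fasted 6 h. Compound given at 25 mg/kg i.p., then bovine insulin 0.75 mg/kg i.p. 30 min later. Blood glucose read from tail snips with a hand-held meter at set time points; food returned at 3 h. n=6; means ± S.D.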

[9] = Metabolic stability in rat liver microsomes at 4 uM; type: ADME, Microsome

Mitogen-activated protein kinase 14, sequence (Q16539 whole entry): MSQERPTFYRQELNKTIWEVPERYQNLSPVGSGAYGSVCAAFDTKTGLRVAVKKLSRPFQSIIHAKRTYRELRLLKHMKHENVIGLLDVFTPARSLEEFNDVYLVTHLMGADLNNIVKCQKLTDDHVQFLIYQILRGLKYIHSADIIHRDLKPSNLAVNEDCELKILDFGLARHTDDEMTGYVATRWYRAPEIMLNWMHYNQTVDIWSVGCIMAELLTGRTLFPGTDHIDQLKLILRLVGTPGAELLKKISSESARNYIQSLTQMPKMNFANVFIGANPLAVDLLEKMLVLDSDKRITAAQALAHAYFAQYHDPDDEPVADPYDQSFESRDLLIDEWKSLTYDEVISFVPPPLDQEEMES
RAC-alpha serine/threonine-protein kinase (Homo sapiens), sequence (P31749 whole entry): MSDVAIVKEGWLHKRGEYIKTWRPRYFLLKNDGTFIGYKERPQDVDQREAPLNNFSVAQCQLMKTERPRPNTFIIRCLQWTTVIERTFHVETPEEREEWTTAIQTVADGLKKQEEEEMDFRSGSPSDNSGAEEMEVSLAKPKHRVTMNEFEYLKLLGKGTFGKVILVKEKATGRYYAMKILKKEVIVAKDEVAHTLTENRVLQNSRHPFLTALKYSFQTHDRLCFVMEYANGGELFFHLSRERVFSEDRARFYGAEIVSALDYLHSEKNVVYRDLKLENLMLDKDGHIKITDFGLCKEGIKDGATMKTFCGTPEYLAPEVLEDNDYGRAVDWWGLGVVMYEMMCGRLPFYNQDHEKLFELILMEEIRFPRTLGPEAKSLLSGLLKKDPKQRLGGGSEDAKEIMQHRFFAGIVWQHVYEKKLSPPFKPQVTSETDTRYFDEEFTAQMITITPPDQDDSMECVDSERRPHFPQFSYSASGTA
Furin, sequence (P09958 whole entry): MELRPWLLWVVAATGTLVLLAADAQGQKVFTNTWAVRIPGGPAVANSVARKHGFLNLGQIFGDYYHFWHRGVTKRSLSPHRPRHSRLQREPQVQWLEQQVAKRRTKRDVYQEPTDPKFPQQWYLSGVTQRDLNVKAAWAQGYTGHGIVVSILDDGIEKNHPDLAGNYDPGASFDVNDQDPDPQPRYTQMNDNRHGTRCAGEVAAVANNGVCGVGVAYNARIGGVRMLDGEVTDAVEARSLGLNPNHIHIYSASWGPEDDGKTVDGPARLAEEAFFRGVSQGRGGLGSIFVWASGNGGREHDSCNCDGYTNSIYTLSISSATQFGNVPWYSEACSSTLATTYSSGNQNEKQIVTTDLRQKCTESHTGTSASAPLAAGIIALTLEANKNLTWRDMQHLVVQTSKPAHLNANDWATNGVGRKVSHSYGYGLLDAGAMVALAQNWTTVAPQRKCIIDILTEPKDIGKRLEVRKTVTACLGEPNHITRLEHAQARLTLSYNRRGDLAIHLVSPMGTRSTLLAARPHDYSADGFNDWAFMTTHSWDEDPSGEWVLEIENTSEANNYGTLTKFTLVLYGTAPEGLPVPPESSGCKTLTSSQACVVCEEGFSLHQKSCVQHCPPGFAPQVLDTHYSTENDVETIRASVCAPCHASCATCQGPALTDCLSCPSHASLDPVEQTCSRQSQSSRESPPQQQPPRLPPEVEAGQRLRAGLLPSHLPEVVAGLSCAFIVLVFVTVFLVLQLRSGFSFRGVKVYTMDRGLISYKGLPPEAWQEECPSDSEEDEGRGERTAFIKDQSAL

SMILES: O=[N+]([O-])c1cnc(Sc2nnc(O)n2-c2ccc3c(c2)OCCO3)s1
- IC50 [1]: 0.108 µM

SMILES: O=[N+]([O-])c1ccc(Sc2nnc(O)n2-c2ccccc2)s1
- inhibition [2]: 55%
- inhibition [3]: 22%

SMILES: O=[N+]([O-])c1cnc(Sc2nnc(Sc3ncc([N+](=O)[O-])s3)s2)s1
- IC50 [4]: > 100 µM
- inhibition [5]: 27%
- IC50 (Furin): > 50 µM
- IC50 [6]: > 100 µM

SMILES: O=[N+]([O-])c1cccc(CSc2nnc(SCc3cccc([N+](=O)[O-])c3)s2)c1
- inhibition [2]: inactive

SMILES: CCSc1nnc(O)n1-c1ccccc1
- inhibition [2]: inactive
- inhibition [3]: 16%

SMILES: COc1ccc(CSc2nnc(SCc3ccc(OC)cc3)s2)cc1
- inhibition [2]: inactive

SMILES: c1ccc(CSc2nnc(SCc3ccccc3)s2)cc1
- inhibition [2]: inactive

SMILES: O=[N+]([O-])c1ccc(CSc2nnc(SCc3ccc([N+](=O)[O-])cc3)s2)cc1
- inhibition [2]: inactive

SMILES: O=c1[nH]nc(Sc2ncc([N+](=O)[O-])s2)n1-c1ccc([N+](=O)[O-])cc1
- IC50 [4]: > 100 µM
- IC50 (Furin): > 50 µM

SMILES: Nc1nnc(SCc2ccc(F)cc2)s1
- IC50 [1]: > 1 µM

SMILES: Cn1cccc1-c1nnc(Sc2ncc([N+](=O)[O-])s2)n1-c1ccc(Cl)cc1Cl
- IC50 [4]: > 100 µM
- inhibition [5]: 14%
- IC50 (Furin): > 50 µM
- IC50 [6]: > 100 µM

SMILES: O=C(Nc1nnc(Sc2ncc([N+](=O)[O-])s2)s1)c1ccc(F)cc1
- inhibition [2]: inactive

SMILES: O=[N+]([O-])c1cnc(Sc2nnc(O)n2-c2ccc(F)c(F)c2)s1
- inhibition [2]: 73%

SMILES: Nc1nnc(Sc2ncc([N+](=O)[O-])s2)s1
- Ratio IC50 [7]: 142
- Activity [1]: Dose-dependent effect
- IC50 [4]: > 100 µM
- inhibition [5]: 11%
- IC50 (Furin): > 50 µM
- IC50 [6]: > 100 µM
- EC50 [8]: 6.23 µM
- Activity (Mus musculus): Active
- half-life at 4 µM [9]: 27 min

SMILES: Oc1nnc(SCc2ccccc2)n1-c1ccc2c(c1)OCCO2
- inhibition [2]: inactive
- inhibition [3]: 2%

SMILES: Fc1ccc(CSc2nnc(SCc3ccc(F)cc3)s2)cc1
- inhibition [2]: inactive

SMILES: O=[N+]([O-])c1ccc(-n2c(O)nnc2Sc2ncc([N+](=O)[O-])s2)cc1
- inhibition [5]: 20%
- IC50 [6]: > 100 µM

SMILES: CCCCSc1nnc(O)n1-c1ccccc1
- inhibition [2]: inactive
- inhibition [3]: 25%
